This is an account of results in ChEMBL document CHEMBL5252513, “Identification of a Benzoisoxazoloazepine Inhibitor (CPI-0610) of the Bromodomain and Extra-Terminal (BET) Family as a Candidate for Human Clinical Trials” (J Med Chem, 2016).

pIC50: −log10 of the molar value. Activity calls are given as the source filed them.

Series [1] is described as follows: Toxicity in dog assessed as GI mucosal erosion at 2 to 6 mg/kg,po QD consecutive for 14 days followed by 2 weeks recovery period. In kind it is organism-based, Canis lupus familiaris. Conditions: in vivo, 336 h, dose 2-6 mg/kg, time 14 day. A digest of the protocol:
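Oral suspension given once daily for 14 consecutive days (rat 2, 6, 20 mg/kg; dog 2, 4, 6 mg/kg) in dose range-finding and GLP repeat-dose studies, GLP arms with an added 2-week recovery period; histopathology and clinical pathology findings recorded.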

Series [2] can be described thus: Intrinsic clearance in mouse liver microsomes. It counts as ADME, Microsome. The following applies: read-out: CLH. On the technique in general: Microsomes from liver hold many membrane-bound enzymes, among them those of drug oxidation.
For series [3], the system named is MV4-11. Briefly: Antitumor activity against human MV4-11 cells xenografted in BALB/c mouse assessed as complete tumor growth inhibition at 10 mg/kg,sc BID in presence of doxorubicin at 2 mg/kg,iv BIW for 28 days. Conditions: time 28.0 day. It counts as functional, organism-based.
For series [4], the target named is T1, Transcription intermediary factor 1-alpha (Homo sapiens, UniProt O15164).
T1 sequence (O15164 whole entry): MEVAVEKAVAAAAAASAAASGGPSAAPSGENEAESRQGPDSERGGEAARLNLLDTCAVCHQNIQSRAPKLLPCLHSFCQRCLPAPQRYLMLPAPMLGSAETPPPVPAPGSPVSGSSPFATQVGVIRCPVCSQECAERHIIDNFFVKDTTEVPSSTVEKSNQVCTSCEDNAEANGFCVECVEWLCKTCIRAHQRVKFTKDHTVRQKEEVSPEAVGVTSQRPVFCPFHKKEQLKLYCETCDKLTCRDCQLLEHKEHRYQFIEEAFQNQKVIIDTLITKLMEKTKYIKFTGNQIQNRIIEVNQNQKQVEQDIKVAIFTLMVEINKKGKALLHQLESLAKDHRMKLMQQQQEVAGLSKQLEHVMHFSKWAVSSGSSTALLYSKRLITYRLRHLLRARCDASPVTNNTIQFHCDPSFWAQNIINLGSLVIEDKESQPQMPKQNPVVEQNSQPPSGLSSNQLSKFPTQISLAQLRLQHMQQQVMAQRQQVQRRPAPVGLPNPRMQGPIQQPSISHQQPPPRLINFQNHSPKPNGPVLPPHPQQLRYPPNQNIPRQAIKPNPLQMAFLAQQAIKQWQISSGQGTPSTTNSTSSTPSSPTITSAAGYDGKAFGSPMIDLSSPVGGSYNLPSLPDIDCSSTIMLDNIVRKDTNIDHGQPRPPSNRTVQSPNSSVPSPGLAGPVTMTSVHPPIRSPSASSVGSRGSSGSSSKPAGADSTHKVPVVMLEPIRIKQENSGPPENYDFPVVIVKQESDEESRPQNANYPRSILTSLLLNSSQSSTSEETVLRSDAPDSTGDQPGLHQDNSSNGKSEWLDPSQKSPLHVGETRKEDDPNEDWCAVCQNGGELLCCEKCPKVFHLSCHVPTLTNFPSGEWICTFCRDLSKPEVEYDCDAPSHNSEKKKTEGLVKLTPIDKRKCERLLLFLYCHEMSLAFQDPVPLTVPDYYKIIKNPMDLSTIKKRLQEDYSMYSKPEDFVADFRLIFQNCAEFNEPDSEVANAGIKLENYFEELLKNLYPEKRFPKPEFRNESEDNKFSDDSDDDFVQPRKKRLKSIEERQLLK
The experiment in a line: Binding affinity to TRIM24 bromodomain (unknown origin) incubated for 60 mins by TR-FRET assay. Background: TR-FRET usually uses a lanthanide donor and a delayed reading to cut background.

Series [5] concerns MV4-11. Briefly: In vivo inhibition of BRD4 in human MV4-11 cells xenografted in BALB/c mouse assessed as reduction in cellular MYC mRNA expression level in plasma at 15 mg/kg,sc BID and measured at 4 hrs by PCR anlaysis. In kind it is functional, organism-based. A digest of the protocol: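 Pharmacodynamic study in MV-4-11 AML mouse xenograft. Dosing was 15 mg/kg subcutaneous twice daily. At 4, 8 and 12 h after the second dose, MYC mRNA was measured against vehicle, and compound levels were measured in plasma and tumor. Free plasma concentration was estimated alongside total levels.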

The nature of series [6]: Unbound clearance in dog at 0.5 mg/kg,iv. It counts as ADME, organism-based, Canis lupus familiaris. The following applies: in vivo.
The nature of series [7]: Half life in dog plasma at 0.5 mg/kg,iv. It counts as ADME, organism-based, Canis lupus familiaris.
For series [8], the target named is T2, ATPase family AAA domain-containing protein 2 (Homo sapiens, UniProt Q6PL18).
T2 sequence (Q6PL18 whole entry): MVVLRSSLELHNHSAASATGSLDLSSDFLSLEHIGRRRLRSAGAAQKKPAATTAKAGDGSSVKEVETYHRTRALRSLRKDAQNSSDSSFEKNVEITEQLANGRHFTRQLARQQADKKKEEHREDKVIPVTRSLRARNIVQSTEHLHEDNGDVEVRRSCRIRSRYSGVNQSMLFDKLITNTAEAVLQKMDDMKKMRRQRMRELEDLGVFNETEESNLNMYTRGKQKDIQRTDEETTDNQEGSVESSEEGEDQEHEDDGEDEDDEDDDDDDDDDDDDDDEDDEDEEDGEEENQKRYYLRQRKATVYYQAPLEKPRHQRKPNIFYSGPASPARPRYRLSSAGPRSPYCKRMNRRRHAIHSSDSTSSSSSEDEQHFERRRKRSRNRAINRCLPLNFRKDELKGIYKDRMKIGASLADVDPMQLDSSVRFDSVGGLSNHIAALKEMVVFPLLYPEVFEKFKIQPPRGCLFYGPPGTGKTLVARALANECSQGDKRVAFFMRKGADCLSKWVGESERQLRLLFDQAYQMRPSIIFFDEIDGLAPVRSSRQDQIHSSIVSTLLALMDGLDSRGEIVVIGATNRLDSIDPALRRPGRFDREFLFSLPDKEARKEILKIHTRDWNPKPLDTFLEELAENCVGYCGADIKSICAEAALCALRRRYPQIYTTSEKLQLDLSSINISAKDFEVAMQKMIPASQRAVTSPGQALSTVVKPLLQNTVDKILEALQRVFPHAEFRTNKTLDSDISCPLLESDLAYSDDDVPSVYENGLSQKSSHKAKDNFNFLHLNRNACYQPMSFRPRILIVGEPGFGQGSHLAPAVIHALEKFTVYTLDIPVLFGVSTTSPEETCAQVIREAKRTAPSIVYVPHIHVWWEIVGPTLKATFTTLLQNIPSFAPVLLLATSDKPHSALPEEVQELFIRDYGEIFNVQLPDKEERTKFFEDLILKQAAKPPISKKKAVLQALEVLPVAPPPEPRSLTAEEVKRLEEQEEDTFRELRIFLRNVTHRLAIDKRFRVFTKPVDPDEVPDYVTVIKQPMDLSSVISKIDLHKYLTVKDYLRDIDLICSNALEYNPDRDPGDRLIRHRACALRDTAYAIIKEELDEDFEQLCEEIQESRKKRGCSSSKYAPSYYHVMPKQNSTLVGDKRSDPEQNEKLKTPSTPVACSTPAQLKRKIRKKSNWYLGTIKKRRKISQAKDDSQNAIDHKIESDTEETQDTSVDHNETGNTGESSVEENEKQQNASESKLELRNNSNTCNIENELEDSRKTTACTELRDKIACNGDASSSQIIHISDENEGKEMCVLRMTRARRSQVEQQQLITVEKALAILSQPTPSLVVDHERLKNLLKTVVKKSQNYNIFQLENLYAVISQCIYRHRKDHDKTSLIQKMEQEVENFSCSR
Briefly: Binding affinity to ATAD2 bromodomain (unknown origin) incubated for 60 mins by TR-FRET assay.

The term pIC50 denotes the negative decadic logarithm of the IC50, by convention in mol/L. Read a low pIC50 as a large IC50. By half-life is commonly meant the time needed for the level to fall by half in the phase considered. A high value points to slow loss. Take `Cc1noc2c1-c1ccccc1C(c1ccc(Cl)cc1)=N[C@H]2CC(N)=O` [PELABRESIB]: the Activity entry in series [1] is given as “Toxic”. Also, the predicted hepatic clearance in series [2] was 30 mL/min/kg. For the same compound, in the series on MV4-11 [3], the outcome was Active. Also, the results for the pIC50 in series [4] and in series [8] were less than 4.70 and less than 4.10, respectively. Also, the inhibition result in the series with MV4-11 [5] is “Active”. The CL free in series [6] is 46.7 mL/min/kg. Further, in series [7], the half-life is 9 h.
